# Data reported in ChEMBL document CHEMBL3864185, “Identification of N-(2-Phenoxyethyl)imidazo[1,2-a]pyridine-3-carboxamides as New Antituberculosis Agents” (ACS Med Chem Lett, 2016).
# Assays:
# [1] = tested on: Mycobacterium tuberculosis; assay: Antimycobacterial activity against drug-sensitive Mycobacterium tuberculosis H37Rv ATCC 27294 after 7 days by microplate alamar blue assay; format: functional; conditions: H37Rv ATCC 27294, 168 h
# Summary of the method: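 Microplate Alamar Blue Assay against M. tuberculosis H37Rv ATCC 27294, read by fluorescence. MIC was the lowest concentration that reduced fluorescence by >90% relative to the mean of replicate bacterium-only controls.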
# [2] = Apparent volume of distribution in rat at 25 mg/kg, po administered as single dose; format: ADME, organism-based; conditions: in vivo
# Summary of the method: (§1)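 Rats given one oral dose of 25 mg/kg; n = 6 animals, values as mean ± SD. Plasma profile gave Cmax, Tmax, AUC from zero to infinity, elimination half-life, mean residence time, apparent clearance (CL/F) and apparent volume of distribution (Vd/F).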
# Escherichia coli = assay: Antibacterial activity against Escherichia coli ATCC 25922 after 18 to 24 hrs by NCCLS M100-S11 based assay; format: functional
# Rattus norvegicus = assay: Acute toxicity in rat assessed as mortality at 500 mg/kg, po administered as single dose measured up to 7 days post dose; format: organism-based; conditions: in vivo, 168 h
# Summary of the method: (§2)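 Single dose given intravenously to mice (50 and 100 mg/kg) or orally to rats (500 and 1000 mg/kg).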
# Klebsiella pneumoniae = assay: Antibacterial activity against Klebsiella pneumoniae 12-1 after 18 to 24 hrs by NCCLS M100-S11 based assay; format: functional
# [3] = AUC (0 to infinity) in rat at 25 mg/kg, po administered as single dose; format: ADME, organism-based; parameters: dose 25 mg/kg, route oral, time infinity; conditions: in vivo; summary of the method: as §1
# [4] = Cmax in rat at 25 mg/kg, po administered as single dose; format: ADME, organism-based; parameters: dose 25 mg/kg, route oral; conditions: in vivo; summary of the method: as §1
# [5] = tested on: Staphylococcus epidermidis; assay: Antibacterial activity against methicillin-sensitive Staphylococcus epidermidis 12-1 after 18 to 24 hrs by NCCLS M100-S11 based assay; format: functional
# Staphylococcus aureus [6] = assay: Antibacterial activity against Staphylococcus aureus ATCC 25923 after 18 to 24 hrs by NCCLS M100-S11 based assay; format: functional
# [7] = Mean residence time in rat at 25 mg/kg, po administered as single dose; format: ADME, organism-based; conditions: in vivo; summary of the method: as §1
# Pseudomonas aeruginosa = assay: Antibacterial activity against Pseudomonas aeruginosa 12-12 after 18 to 24 hrs by NCCLS M100-S11 based assay; format: functional
# Mus musculus = assay: Acute toxicity in mouse assessed as mortality at 50 to 100 mg/kg, iv administered as single dose measured up to 7 days post dose; format: organism-based; conditions: in vivo, 168 h; summary of the method: as §2
# Streptococcus pneumoniae = assay: Antibacterial activity against Streptococcus pneumoniae ATCC 49619 after 18 to 24 hrs by NCCLS M100-S11 based assay; format: functional
# [8] = Apparent clearance in rat at 25 mg/kg, po administered as single dose; format: ADME, organism-based; conditions: in vivo; summary of the method: as §1
# [9] = Tmax in rat at 25 mg/kg, po administered as single dose; format: ADME, organism-based; conditions: in vivo; summary of the method: as §1
# [10] = tested on: Staphylococcus epidermidis; assay: Antibacterial activity against methicillin-resistant Staphylococcus epidermidis 12-6 after 18 to 24 hrs by NCCLS M100-S11 based assay; format: functional
# Summary of the method: (§3)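 Broth MIC set up per NCCLS M100-S11. Plates were incubated at 35 °C for 18–24 h. MIC was the lowest concentration that inhibited visible bacterial growth, i.e. complete growth inhibition.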
# Staphylococcus aureus [11] = assay: Antibacterial activity against methicillin-sensitive Staphylococcus aureus 12-1 after 18 to 24 hrs by NCCLS M100-S11 based assay; format: functional
# [12] = Half life in rat at 25 mg/kg, po administered as single dose; format: ADME, organism-based; conditions: in vivo; summary of the method: as §1
# Staphylococcus aureus [13] = assay: Antibacterial activity against methicillin-resistant Staphylococcus aureus 12-2 after 18 to 24 hrs by NCCLS M100-S11 based assay; format: functional; summary of the method: as §3
compound,measurement,setting,value
Cc1ccc2nc(C)c(C(=O)NCCOc3ccc([N+](=O)[O-])cc3)n2c1,MIC90,[1],0.245 µg/mL
Cc1ccn2c(C(=O)NCCOc3ccccc3C)c(C)nc2c1,MIC90,[1],0.231 µg/mL
Cc1ccn2c(C(=O)NCCOc3ccc(F)cc3)c(C)nc2c1,MIC90,[1],2 µg/mL
Cc1ccc2nc(C)c(C(=O)NCCOc3ccc(F)cc3)n2c1,MIC90,[1],0.146 µg/mL
Cc1ccn2c(C(=O)NCCOc3cccc([N+](=O)[O-])c3)c(C)nc2c1,MIC90,[1],0.5 µg/mL
Cc1ccn2c(C(=O)NCCOc3ccc([N+](=O)[O-])cc3)c(C)nc2c1,MIC90,[1],4 µg/mL
COc1cccc(OCCNC(=O)c2c(C)nc3ccc(C)cn23)c1,Vd/F,[2],188 L/kg
same,MIC,Escherichia coli,> 32 µg/mL
same,Activity,Rattus norvegicus,Non-Toxic
same,MIC,Klebsiella pneumoniae,> 32 µg/mL
same,AUC(0-inf),[3],214 ng·h/mL
same,Cmax,[4],351 ng/mL
same,MIC,[5],> 32 µg/mL
same,MIC,Staphylococcus aureus [6],> 32 µg/mL
same,MRT,[7],42.6 min
same,MIC,Pseudomonas aeruginosa,> 32 µg/mL
same,Activity,Mus musculus,Non-Toxic
same,MIC90,[1],0.03 µg/mL
same,MIC,Streptococcus pneumoniae,> 32 µg/mL
same,CL/F,[8],1940 mL/min/kg
same,Tmax,[9],10.2 min
same,MIC,[10],> 32 µg/mL
same,MIC,Staphylococcus aureus [11],> 32 µg/mL
same,half-life,[12],67.2 min
same,MIC,Staphylococcus aureus [13],> 32 µg/mL
Cc1ccc2nc(C)c(C(=O)NCCOc3ccccc3[N+](=O)[O-])n2c1,MIC90,[1],0.303 µg/mL
Cc1ccc2nc(C)c(C(=O)NCCOc3ccccc3C)n2c1,MIC,Escherichia coli,> 32 µg/mL
same,MIC,Klebsiella pneumoniae,> 32 µg/mL
same,MIC,[5],> 32 µg/mL
same,MIC,Staphylococcus aureus [6],> 32 µg/mL
same,MIC,Pseudomonas aeruginosa,> 32 µg/mL
same,MIC90,[1],0.038 µg/mL
same,MIC,Streptococcus pneumoniae,> 32 µg/mL
same,MIC,[10],> 32 µg/mL
same,MIC,Staphylococcus aureus [11],> 32 µg/mL
same,MIC,Staphylococcus aureus [13],> 32 µg/mL
COc1ccc(OCCNC(=O)c2c(C)nc3ccc(C)cn23)cc1,MIC,Escherichia coli,> 32 µg/mL
same,MIC,Klebsiella pneumoniae,> 32 µg/mL
same,MIC,[5],> 32 µg/mL
same,MIC,Staphylococcus aureus [6],> 32 µg/mL
same,MIC,Pseudomonas aeruginosa,> 32 µg/mL
same,MIC90,[1],0.031 µg/mL
same,MIC,Streptococcus pneumoniae,> 32 µg/mL
same,MIC,[10],> 32 µg/mL
same,MIC,Staphylococcus aureus [11],> 32 µg/mL
same,MIC,Staphylococcus aureus [13],> 32 µg/mL
Cc1ccc2nc(C)c(C(=O)NCCOc3ccc(-c4ccccc4)cc3)n2c1,MIC90,[1],0.39 µg/mL
Cc1ccc2nc(C)c(C(=O)NCCOc3ccccc3)n2c1,Vd/F,[2],33.8 L/kg
same,MIC,Escherichia coli,> 32 µg/mL
same,Activity,Rattus norvegicus,Non-Toxic
same,MIC,Klebsiella pneumoniae,> 32 µg/mL
same,AUC(0-inf),[3],453 ng·h/mL
same,Cmax,[4],655 ng/mL
same,MIC,[5],> 32 µg/mL
same,MIC,Staphylococcus aureus [6],> 32 µg/mL
same,MRT,[7],36.6 min
same,MIC,Pseudomonas aeruginosa,> 32 µg/mL
same,Activity,Mus musculus,Non-Toxic
same,MIC90,[1],0.054 µg/mL
same,MIC,Streptococcus pneumoniae,> 32 µg/mL
same,CL/F,[8],919 mL/min/kg
same,Tmax,[9],19.8 min
same,MIC,[10],> 32 µg/mL
same,MIC,Staphylococcus aureus [11],> 32 µg/mL
same,half-life,[12],25.8 min
same,MIC,Staphylococcus aureus [13],> 32 µg/mL
COc1cccc(OCCNC(=O)c2c(C)nc3cc(C)ccn23)c1,MIC90,[1],0.254 µg/mL
NNC(=O)c1ccncc1 [ISONIAZID],MIC90,[1],0.049 µg/mL
CO[C@H]1/C=C/O[C@@]2(C)Oc3c(C)c(O)c4c(O)c(c(/C=N/N5CCN(C)CC5)c(O)c4c3C2=O)NC(=O)/C(C)=C\C=C\[C@H](C)[C@H](O)[C@@H](C)[C@@H](O)[C@@H](C)[C@H](OC(C)=O)[C@@H]1C [RIFAMPIN],MIC90,[1],0.05 µg/mL
